Measurements published in article PMC11610768 (The AAPS journal, 2023).
Read-outs that look alike come from different tables or passages of the source.

How the values were obtained:
[1] = system: cyclin D1 in SKOV3 tumors; test: Cyclin D1 in SKOV3 xenograft tumors; format: in vivo, mice; details: 60 mg/kg oral once daily, observed at 12 h
Outline: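 Female athymic nude mice (Foxn1nu, 6–8 weeks) were given intraperitoneal SKOV3-luc cells, and tumours were confirmed after about 3 weeks. Dosing: 60 mg/kg oral, daily for 7 days, as a suspension in 30% Kolliphor HS 15 (6 mg/mL, 10 mL/kg); vehicle controls, n = 3. Tumours were taken after the last dose; archived 24-h single-dose tumours were also used. Lysate (5 µg protein) run in a total cyclin D1 sandwich ELISA in duplicate, read at OD 450 nm.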

[2] = system: cyclin D1 in SKOV3 cells; test: Concentration- and time-dependent changes in cyclin D1 in SKOV3 cells; format: cell-based, human
Outline: (§1)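 Cells grown in RPMI 1640 with 10% FBS and 1% antibiotic-antimycotic, seeded overnight at 37°C, 5% CO2, then exposed to test compound (DMSO) at 0–15 µM for 24 h. SKOV3 only: 2–24 h time course at 2.5 and 10 µM, and washout after 24 h at 10 µM with recovery at 4, 8, 24 h. Cyclin D1 measured by sandwich ELISA (5 µg protein, duplicates, OD 450 nm) and by western blot (20 µg lysate, β-actin reprobe).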

[3] = single oral dose study, tumor-bearing mice; cited from earlier work
[4] = animal models; cited from earlier work
[5] = format: in vivo, mice
Outline: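 Tumour-bearing nude mice (intraperitoneal SKOV3) received 60 mg/kg oral daily for 7 days in 30% Kolliphor HS 15. Saphenous blood was taken at 1, 4, 6, 8, 12 h after the first dose and at troughs 24–144 h, with 3 mice per point in rotating subgroups. Tissues were taken after the last dose. For HPLC-UV, plasma or tissue homogenate (3 mL/g phosphate buffer, pH 7.4) plus internal standard underwent acetonitrile precipitation, centrifugation and filtration. LLOQ 5 ng/mL; values given as mean ± SD.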

[6] = system: xenograft tumor models; details: 60 mg/kg QD; cited from earlier work
[7] = system: ccK18; test: ccK18 quantification in mouse plasma; format: in vivo, mice; details: single IV dose 10 mg/kg, 2–4 h after dosing; vehicle approx 700 U/L
[8] = system: colorectal tumors; details: APCmin/+ mouse, cited from earlier work
[9] = system: cyclin D1 in A2780 cells; test: Concentration-dependent changes in cyclin D1 in A2780 cells; format: cell-based, human; details: 24 h exposure, 1-15 µM, ELISA
Outline: as §1

[10] = system: mortalin; test: Western blot of total mortalin in ovarian cancer cells; format: cell-based, human
[11] = 60 mg/kg oral once daily for seven days
[12] = 60 mg/kg oral once daily, at 1 h

- IC50 ([2]; Homo sapiens, SK-OV-3, read-out: IC50 of cyclin D1 reduction): 4 to 5 µM
- accumulation of the drug in plasma [5, 11]: No significant accumulation
- mean trough concentrations in the plasma [5, 11]: 18.8 ± 6.6 ng/mL
- peak tumor concentration [5, 12]: around 4,000 ng/ml
- peak tumor concentration (equivalent) [5, 12]: ~ 10 µM
Structure (SMILES): CC1(C)CC(C)(C)c2cc(NC(=S)Nc3ccc([N+](=O)[O-])cc3)ccc2S1 [SHetA2]
- maximum reduction in cyclin D1 in tumor [1]: ~ 70%
- cyclin D1 level restored, of baseline ([2]; 24 h after drug removal, after 24 h exposure to 10 µM): over 80%
- maximum inhibition of cyclin D1 levels ([2]; SKOV3 cells, 24 h exposure, 1-15 µM, ELISA): ~ 70%
- time at which cyclin D1 levels began to recover after drug removal ([2]; after 24 h exposure to 10 µM, drug removed from culture medium): 4 h
- cyclin D1 reduction / inhibition observed ([2]; cancer cells (cell line not named at the place), dose-dependent): up to 70%
- elimination half-life [3]: 4.5 h
- adverse effects in genetic toxicology assays and toxicity tests [4]: no adverse effects observed
- antitumor activity [6]: 40–60%
- peak plasma ccK18 level [7]: 913 U/L
- reduction of cyclin D1 in the tumors ([8]; 30 mg/kg QD): 50%
- reduction of cyclin D1 in the tumors ([8]; 60 mg/kg QD): 90%
- reduction of incidence of colorectal tumors ([8]; QD doses of 30 or 60 mg/kg): over 50%
- maximum inhibition of cyclin D1 levels [9]: ~ 80%
- effect on total mortalin levels [10]: no effect
